How the values were obtained:
[1] = tested on: Trypanosoma brucei brucei; assay: Antitrypanosomal activity against Trypanosoma brucei brucei BF427 assessed as growth inhibition measured after 48 hrs by Alamar blue assay; type: functional; settings: BF427, 48 h
Method in brief: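 Bloodstream-form parasites in HMI-9 medium are exposed to serial compound dilutions in triplicate. Viability is read with Alamar Blue at 48 h. EC50 and EC90 come from nonlinear regression. Pentamidine isethionate is the control.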

[2] = Drug level in mouse plasma at 5 mg/kg, ip administered as single dose measured at 1 hr post dose by liquid chromatography/tandem mass spectrometric analysis; type: ADME, organism-based
Method in brief: (§1)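 Single ip dose of 5 mg/kg in 5% DMSO/7% Tween 80/3% EtOH in 0.9% saline, three mice per compound (six for one compound). At 1 h, plasma is separated by centrifugation and brain homogenized in acetonitrile. Both are quantified by LC-MS/MS, with brain corrected for 3% v/w blood. Brain/plasma ratio is reported as mean ± SEM.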

[3] = Drug level in mouse brain at 5 mg/kg, ip administered as single dose measured at 1 hr post dose by liquid chromatography/tandem mass spectrometric analysis; type: ADME, organism-based; settings: read-out: Drug uptake; method in brief: as §1
[4] = Selectivity index, ratio of EC50 for human HepG2 cells to EC50 for Trypanosoma brucei brucei BF427; type: toxicity; settings: read-out: Ratio EC50
[5] = Cytotoxicity against human CRL8155 cells assessed as growth inhibition after 48 hrs by Alamar blue assay; type: cell-based; settings: for EC50: Homo sapiens, CRL8155, 48 h; for EC90: human, crl8155, 48 h
Method in brief: (§2)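 CRL-8155 lymphoblasts or HepG2 hepatocellular carcinoma cells are exposed 48 h to serial compound dilutions in quadruplicate. Growth is read with Alamar Blue, and 50% and 90% inhibitory concentrations come from nonlinear regression. Quinacrine is the control.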

[6] = Selectivity index, ratio of EC50 for human CRL8155 cells to EC50 for Trypanosoma brucei brucei BF427; type: toxicity; settings: read-out: Ratio EC50
HepG2 = assay: Cytotoxicity against human HepG2 cells assessed as growth inhibition after 48 hrs by Alamar blue assay; type: cell-based; settings: for EC50: Homo sapiens, HepG2, 48 h; for EC90: human, hepg2, 48 h; method in brief: as §2
Liver [7] = assay: Half life in mouse liver microsomes at 1.5 uM in presence of NADPH by liquid chromatography/tandem mass spectrometric analysis; type: ADME, microsome
Liver [8] = assay: Half life in human liver microsomes at 1.5 uM in presence of NADPH by liquid chromatography/tandem mass spectrometric analysis; type: ADME, microsome

Structure (SMILES)	EC50 [1]	EC90 [1]	concentration at 1 h [2]	concentration at 1 h [3]	selectivity ratio [4]	EC50 [5]	EC90 [5]	selectivity ratio [6]	EC50 (HepG2)	EC90 (HepG2)	t1/2 (Liver [7])	t1/2 (Liver [8])
CC(C)(CNC(=O)c1ccccc1)c1nc(-c2ccccc2)cs1	> 10 µM	> 10 µM										
O=C(Nc1ccc2sc(-c3ccccc3)nc2c1)N1CCSC1	1.24 µM	2.38 µM										
O=C(Nc1ccc2sc(-c3ccc(F)c(F)c3)nc2c1)N1CCC(C(F)(F)F)C1 (centres undefined)	1.69 µM	4.88 µM	4150 nM	1970 nM								
O=C(Nc1ccc2sc(-c3ccccc3)nc2c1)c1cccs1	0.882 µM	2.13 µM			> 57	> 50 µM	> 50 µM	> 57	> 50 µM	> 50 µM		
O=C(Nc1ccc2sc(-c3ccccc3)nc2c1)c1cscn1	> 10 µM	> 10 µM										
O=C(Nc1ccc2sc(-c3cccc(F)c3)nc2c1)N1CCCCC1	0.174 µM	0.602 µM			> 287	> 50 µM	> 50 µM	> 287	> 50 µM	> 50 µM	11 min	8.9 min
O=C(Nc1ccc2sc(-c3ccc(F)c(F)c3)nc2c1)N1CC[C@@H](F)C1	0.326 µM	0.491 µM	1200 nM	6350 nM	> 153	> 50 µM	> 50 µM	> 153	> 50 µM			
O=C(Nc1ccc2scnc2c1)N1CCCC1	> 20 µM	> 20 µM										
O=C(Nc1ccc2sc(-c3ccccc3)nc2c1)N1CC=CCC1	1.12 µM	1.35 µM										
COC1CCN(C(=O)Nc2ccc3sc(-c4ccc(F)c(F)c4)nc3c2)C1 (centres undefined)	3.05 µM	4.59 µM										
N#CC1CCN(C(=O)Nc2ccc3sc(-c4ccc(F)c(F)c4)nc3c2)C1 (centres undefined)	2.85 µM	4.67 µM										
O=C(NCCc1nc(-c2cccc(F)c2)cs1)N1CCCc2ccccc21	5.95 µM	14 µM										
O=C(Nc1ccc2sc(-c3ccc(F)c(F)c3)nc2c1)N1CCC(O)C1 (centres undefined)	7.68 µM	13.6 µM										
C[C@@H]1CCC[C@H](C)N1C(=O)NCCc1nc(-c2cccc(F)c2)cs1	0.399 µM	0.564 µM			> 125	> 50 µM	> 50 µM	> 125	> 50 µM	> 50 µM		
CC(C)(Cc1nc(-c2cccc(F)c2)cs1)NC(=O)c1ccccc1	> 10 µM	> 10 µM										
C[C@]12CC[C@H]3[C@@H](CCC4=CC(=O)CC[C@@]43C)[C@@H]1CC[C@@H]2O [TESTOSTERONE]											5.26 min	22.7 min
O=C(Nc1ccc2sc(-c3ccccc3F)nc2c1)N1CCCCC1	0.935 µM	1.14 µM			> 53	> 50 µM	> 50 µM	> 53	> 50 µM	> 50 µM		
COc1ccc2c(c1)[C@]13CCCC[C@@H]1[C@H](C2)N(C)CC3 [DEXTROMETHORPHAN]											7.79 min	39.15 min
O=C(Nc1ccc2sc(-c3ccc(F)c(F)c3)nc2c1)N1CCCCC1	0.223 µM	0.282 µM	2520 nM	1290 nM	> 224	> 50 µM	> 50 µM	> 224	> 50 µM	> 50 µM		
O=C(Nc1ccc2sc(-c3cccc(F)c3)nc2c1)N1CCN(C(=O)Nc2ccc3sc(-c4cccc(F)c4)nc3c2)CC1	> 20 µM	> 20 µM										
O=C1CCN(C(=O)NCCc2nc(-c3cccc(F)c3)cs2)CC1	0.667 µM	0.813 µM			> 75	> 50 µM	> 50 µM	> 75	> 50 µM	> 50 µM		
CC(C)(Cc1csc(-c2ccccc2)n1)NC(=O)N1CCCCCC1	> 10 µM	> 10 µM										
O=C(Nc1ccc2sc(-c3cccc(F)c3F)nc2c1)N1CCCC1	0.183 µM	0.394 µM	1300 nM	2310 nM	> 273	> 50 µM	> 50 µM	> 273	> 50 µM	> 50 µM		
O=C(Nc1ccc2sc(-c3ccccc3)nc2c1)c1ccsc1	1.57 µM	2.49 µM										
O=C(Nc1ccc2oc(-c3ccccc3)nc2c1)c1ccccc1	> 10 µM	> 10 µM									17 min	60 min

From ChEMBL document CHEMBL3992510, “Urea Derivatives of 2-Aryl-benzothiazol-5-amines: A New Class of Potential Drugs for Human African Trypanosomiasis” (J Med Chem, 2017)
